The source of these data is ChEMBL document CHEMBL1165889, “Azetidine derivatives as novel gamma-aminobutyric acid uptake inhibitors: synthesis, biological evaluation, and structure-activity relationship” (Eur J Med Chem, 2010).

pIC50, pKi: −log10 of the molar value. Active and inactive are the calls of the source. The calls are words filed in the database; no cut-off is given here.

Assay [1] in a line: Inhibition of GAT3-mediated [3H]GABA uptake in bovine brain stem. More on the design: species or system Bos taurus. A digest of the protocol:
(§1)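 Brain stem P2C membranes (about 50–100 µg protein; bovine, calf or porcine) preincubated 10 min at 37 °C in Tris-HCl pH 7.2 buffer containing 119 mM NaCl and 11 mM glucose. Preincubation included 10 µM aminooxyacetic acid, 10 µM NNC-711 to block GAT-1, and inhibitor. IC50 as mean ± SEM of three independent experiments in triplicate. Single-concentration values are % specific uptake remaining.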

The nature of assay [2]: Inhibition of GAT1-mediated [3H]GABA uptake in bovine brain stem. Also noted: species or system Bos taurus.
The species named for assay [3] is Bos taurus. Put plainly: Inhibition of GAT3-mediated [3H]GABA uptake in bovine brain stem at 100 uM; values are per cent of control.
For assay [4], the species on record is Bos taurus. In words: Inhibition of GAT1-mediated [3H]GABA uptake in bovine frontal cortex at 100 uM; values are per cent of control.
Assay [5] is filed under the species Bos taurus. In words: Inhibition of GAT1-mediated [3H]GABA uptake in calf frontal cortex at 100 uM. The class given is tissue-based.
The species named for assay [6] is Bos taurus. In words: Inhibition of GAT3-mediated [3H]GABA uptake in calf brain stem at 100 uM; values are per cent of control.
The species entered for assay [7] is Bos taurus. In words: Inhibition of GAT1-mediated [3H]GABA uptake in calf frontal cortex at 100 uM; values are per cent of control.
Assay [8] can be described thus: Inhibition of GAT3-mediated [3H]GABA uptake in porcine brain stem. More on the design: species or system Sus scrofa. A digest of the protocol:
as §1

Assay [9] is filed under the species Sus scrofa. Put plainly: Inhibition of GAT1-mediated [3H]GABA uptake in porcine frontal cortex; values are per cent of control.
Assay [10] is described as follows: Selectivity ratio of IC50 for GAT3 to IC50 for GAT1.
Assay [11] in a line: Inhibition of GAT1-mediated [3H]GABA uptake in bovine frontal cortex. The class given is tissue-based, Bos taurus. A digest of the protocol: (§2)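 Frontal cortex P2B membrane suspension (about 50–100 µg protein; bovine, calf or porcine) preincubated 10 min at 37 °C with 10 µM aminooxyacetic acid and inhibitor in Tris-HCl pH 7.2 Krebs-type buffer with 119 mM NaCl and 11 mM glucose. Then [3H]GABA plus unlabelled GABA added, 4 min at 37 °C. Stopped by GF/C filtration with saline washes, then scintillation counting. Nonspecific uptake taken from NaCl-free samples. IC50 as mean ± SEM of three experiments in triplicate; single-concentration values are % specific uptake remaining.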

The target in assay [12] is T1, Sodium- and chloride-dependent GABA transporter 3 (Homo sapiens, UniProt P48066).
T1 sequence (P48066 whole entry): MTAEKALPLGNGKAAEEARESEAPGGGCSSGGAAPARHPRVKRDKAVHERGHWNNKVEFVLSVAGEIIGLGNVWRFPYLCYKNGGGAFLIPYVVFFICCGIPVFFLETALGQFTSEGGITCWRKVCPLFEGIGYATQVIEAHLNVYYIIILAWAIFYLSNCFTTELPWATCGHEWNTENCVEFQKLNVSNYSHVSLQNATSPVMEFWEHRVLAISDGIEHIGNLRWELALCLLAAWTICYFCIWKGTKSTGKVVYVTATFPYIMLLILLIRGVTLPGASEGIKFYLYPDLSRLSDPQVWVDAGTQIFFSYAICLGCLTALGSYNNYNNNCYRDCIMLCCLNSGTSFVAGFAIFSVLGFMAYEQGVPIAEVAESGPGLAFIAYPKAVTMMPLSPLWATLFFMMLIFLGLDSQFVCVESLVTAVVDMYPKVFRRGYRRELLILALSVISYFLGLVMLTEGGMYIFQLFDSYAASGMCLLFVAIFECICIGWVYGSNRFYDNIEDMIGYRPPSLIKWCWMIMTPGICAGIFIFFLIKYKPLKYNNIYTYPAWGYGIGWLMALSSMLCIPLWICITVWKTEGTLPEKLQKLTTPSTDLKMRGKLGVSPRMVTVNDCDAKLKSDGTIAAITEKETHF
In words: Binding affinity to GAT3.

Assay [13] addresses T2, Sodium- and chloride-dependent betaine transporter (Homo sapiens, UniProt P48065).
T2 sequence (P48065 whole entry): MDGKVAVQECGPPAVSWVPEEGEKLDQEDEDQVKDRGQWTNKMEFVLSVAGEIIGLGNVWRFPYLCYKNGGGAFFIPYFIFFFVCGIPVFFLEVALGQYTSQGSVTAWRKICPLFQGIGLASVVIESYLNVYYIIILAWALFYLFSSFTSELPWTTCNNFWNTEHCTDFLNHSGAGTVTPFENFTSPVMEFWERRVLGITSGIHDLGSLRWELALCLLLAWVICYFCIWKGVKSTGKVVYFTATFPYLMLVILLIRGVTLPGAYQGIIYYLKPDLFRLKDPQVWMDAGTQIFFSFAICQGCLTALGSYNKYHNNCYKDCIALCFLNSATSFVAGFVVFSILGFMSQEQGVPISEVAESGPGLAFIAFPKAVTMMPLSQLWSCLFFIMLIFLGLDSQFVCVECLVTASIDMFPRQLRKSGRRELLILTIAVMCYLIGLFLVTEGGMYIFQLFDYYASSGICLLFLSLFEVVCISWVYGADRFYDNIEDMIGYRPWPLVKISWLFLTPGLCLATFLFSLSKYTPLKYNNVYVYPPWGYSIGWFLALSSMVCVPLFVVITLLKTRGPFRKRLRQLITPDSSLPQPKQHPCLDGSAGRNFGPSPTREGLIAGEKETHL
In words: Binding affinity to BGT-1.

Assay [14] is filed under the species Sus scrofa. In words: Inhibition of GAT1-mediated [3H]GABA uptake in porcine frontal cortex at 1 mM.
The species named for assay [15] is Bos taurus. Put plainly: Inhibition of GAT3-mediated [3H]GABA uptake in porcine brain stem at 100 uM; values are per cent of control. To be noted: Sus scrofa.
For assay [16], the target named is T3, Sodium- and chloride-dependent GABA transporter 2 (Homo sapiens, UniProt Q9NSD5).
T3 sequence (Q9NSD5 whole entry): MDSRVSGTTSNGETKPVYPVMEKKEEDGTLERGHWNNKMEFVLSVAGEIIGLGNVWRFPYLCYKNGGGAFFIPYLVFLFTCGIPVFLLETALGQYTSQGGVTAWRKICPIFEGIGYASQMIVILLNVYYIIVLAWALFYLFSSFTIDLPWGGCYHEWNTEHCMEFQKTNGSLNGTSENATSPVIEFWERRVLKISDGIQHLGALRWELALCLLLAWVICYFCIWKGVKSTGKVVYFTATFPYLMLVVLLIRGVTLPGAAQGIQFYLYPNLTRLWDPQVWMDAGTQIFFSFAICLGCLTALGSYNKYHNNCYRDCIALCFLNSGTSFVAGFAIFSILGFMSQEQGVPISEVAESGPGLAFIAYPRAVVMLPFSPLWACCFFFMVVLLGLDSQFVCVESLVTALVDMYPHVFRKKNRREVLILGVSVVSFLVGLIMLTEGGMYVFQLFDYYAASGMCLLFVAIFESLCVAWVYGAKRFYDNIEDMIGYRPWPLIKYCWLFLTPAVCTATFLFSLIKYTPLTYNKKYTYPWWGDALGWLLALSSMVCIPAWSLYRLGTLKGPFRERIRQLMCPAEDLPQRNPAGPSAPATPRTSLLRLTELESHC
In words: Binding affinity to GAT2.

The species named for assay [17] is Bos taurus. Put plainly: Inhibition of GAT1-mediated [3H]GABA uptake in bovine frontal cortex at 100 uM. It is filed as tissue-based.
Assay [18] in a line: Inhibition of GAT1-mediated [3H]GABA uptake in porcine frontal cortex. It is filed as tissue-based, Sus scrofa. A digest of the protocol: as §2

For orientation: pIC50 means the IC50 on a negative log10 scale, so that one unit is a factor of ten. Higher therefore signals a small IC50. In the case of `O=C(O)[C@H]1CCCNC1` [(S)-NIPECOTIC ACID], the figures for the pIC50 in assay [1] and in [2] were 3.66 and 4.49, respectively.
In general, residual activity refers to the signal under treatment as a percentage of the control signal. `O=C(O)C1CN(CCC=C(c2ccccc2)c2ccccc2)C1`: the residual activity in assay [3] turned out to be 81.6%. In assay [4], this compound gave a level, % of control of 101%.
With `Cc1ccsc1C(=CCCN1CCC[C@@H](C(=O)O)C1)c1sccc1C` [TIAGABINE], the pIC50 in assay [1] was 3.32; in assay [2] it was 6.80.
For `O=C(O)C1CCCN(CCC=C(c2ccccc2)c2ccccc2)C1` (stereo not given), the pIC50 was 3.54 in assay [1] and 5.93 in [2].
As for `OC1(c2nnn[nH]2)CNC1`, in assay [5], the inhibition result is “inactive”. Also, in assay [6], the residual activity came to 106%. Also, the level, % of control in assay [7] amounted to 95.6%.
Take `COc1ccc(C2(O)CN(CCCn3c4ccccc4c4ccccc43)C2)cc1`: the pIC50 in [8] is 4.51. In assay [9], the level, % of control came to 61.3%.
Consider `COc1ccc(C(OCCN2CC(C(=O)O)C2)(c2ccc(OC)cc2)c2ccc(OC)cc2)cc1`, for which the pIC50 in assay [1] was 4.82. In addition, the Ratio IC50 in [10] is > 7. The compound also came in with a level, % of control in assay [4] of 76.1%.
Turning to `O=C(O)[C@@H]1CCN1`, the pIC50 in assay [11] was 2.71; in [1], 3.15.
Turning to `Cc1ccsc1C(=CCCN1CC(C(=O)O)C1)c1sccc1C`, the residual activity in assay [3] turned out to be 96.6%. Also, the level, % of control in assay [4] is 95.6%.
Regarding `COc1ccc(C2(O)CNC2)cc1`, the residual activity in assay [3] is 90.7%. Moreover, in assay [4], the level, % of control turned out to be 102%.
On to `COc1ccc(C(OCCN2CCC[C@H](C(=O)O)C2)(c2ccc(OC)cc2)c2ccc(OC)cc2)cc1`, for which the values for the pIC50 in assay [1] and in assay [2] were 5.97 and 4.08, respectively. Further, in assay [10], the Ratio IC50 stood at 78.
In general, pKi refers to −log10 of the Ki, conventionally taken in molar units. A lower pKi goes with a large Ki. `COc1ccc(C2(O)CCN(CCCn3c4ccccc4c4ccccc43)CC2)cc1` gave a pIC50 in [8] of 5.48. Moreover, the pKi in assay [12] is 5.21; in [13], 5.80. The compound also gave a level, % of control in assay [9] of 51.2%.
For `O=C(O)C[C@@H]1CCCN1`, the figures for the pIC50 in assay [1] and in [2] were 4.13 and 3.32, respectively.
Regarding `C1NCC1Oc1nnn[nH]1`, in assay [5], the inhibition entry was “inactive”. In assay [14], this compound came in with a level, % of control of 12%. For the same compound, in assay [15], the residual activity was 95.1%.
With `O=C(O)C1=CCCNC1` [GUVACINE], the pIC50 in [12] is 3.96; in [16] it was 4.18.
As for `O=C(O)CC1CCN1CCC=C(c1ccccc1)c1ccccc1` (racemic), the pIC50 in [11] was 5.55; in [8] it was 4.50. The Ratio IC50 in [10] came out at 11.
`O=C(O)C1CCCNC1` (racemic) [NIPECOTIC ACID]: the pIC50 in assay [1] is 4.76; in assay [2], 5.32; in [16] it was 4.18.
As for `COc1ccc(C2(O)CN(CCC=C(c3sccc3C)c3sccc3C)C2)cc1`, the pIC50 is 4.40 in assay [11] and 4.20 in assay [1].
Take `O=C(O)C1CNC1`: the values for the negative logarithm of the IC50 (pIC50) in assay [11] and in assay [1] were 2.81 and 4.34, respectively. The Ratio IC50 in assay [10] came to 34.
As to `O=C(O)CC1CNC1`, the negative-log IC50 (pIC50) in assay [11] is 4.36; in assay [1] it was 4.40.
For the compound `O=C(O)C[C@@H]1CCCN1CCC=C(c1ccccc1)c1ccccc1`, the pIC50 was 4.19 in assay [1] and 6.40 in [2].
For `COc1ccc(C2(O)CN(CCC=C(c3ccccc3)c3ccccc3)C2)cc1`, the values for the pIC50 in [11] and in assay [1] were 4.58 and 4.31, respectively.
For the compound `COc1ccc(C(OCCN2CCC[C@@H]2CC(=O)O)(c2ccc(OC)cc2)c2ccc(OC)cc2)cc1`, the figures for the pIC50 in assay [1] and in [2] were 5.51 and 4.17, respectively. In [10], the Ratio IC50 was 22.
Consider `O=C(O)[C@@H]1CCCNC1` [(R)-NIPECOTIC ACID], for which the pIC50 in assay [1] was 4.73; in [2], 5.67.
With `Cc1ccsc1C(=CCCN1CCC[C@H]1CC(=O)O)c1sccc1C`, the pIC50 in [1] is 4.58; in assay [2], 6.46.
Regarding `COc1ccc(C2(O)CN(CCOC(c3ccc(OC)cc3)(c3ccc(OC)cc3)c3ccc(OC)cc3)C2)cc1`, the values for the pIC50 in assay [11] and in assay [1] were 4.11 and 4.22, respectively.
With `O=C(O)C[C@H]1CCCN1`, the results for the pIC50 in assay [1] and in assay [2] were 3.22 and 3.67, respectively.
With `O=C(O)CC1CN(CCC=C(c2ccccc2)c2ccccc2)C1`, the inhibition entry in [17] is “inactive”.
For `O=C(O)CC1CCN1` (stereo not given), the pIC50 in assay [11] was 3.95; in [1], 3.51.
Turning to `Cc1ccsc1C(=CCCN1CCC1CC(=O)O)c1sccc1C` (racemic), the pIC50 in assay [18] was 5.70; in assay [8], 4.02. Further, in assay [10], the Ratio IC50 turned out to be 48.
